Compound activity as filed in PubChem BioAssay.
M18AAP inhibitor = PfM18AAP inhibitors, malaria aminopeptidase, primary screen, biochemical, QFRET, recombinant enzyme. M18 aspartyl aminopeptidase (Plasmodium falciparum 3D7). H-Glu-NHMec fluorogenic cleavage. inhibition, % at 7.35 µM. 290,000 compounds, 1.2% hits;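 active means inhibition above the campaign mean inhibition over all tested compounds plus 3 SD, cut at about 28% in these data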
ZTA counter = ZTA (EBV) inhibition in EBNA-1 counter-screen | 320,000 compounds, 0.15% hits | AID 2234 | P03206 | ZTA-DNA binding, fluorescence polarization | inhibition, % at 11 µM; in the data active means inhibition above about 33%
Target sequence (P03206 whole entry, looked up): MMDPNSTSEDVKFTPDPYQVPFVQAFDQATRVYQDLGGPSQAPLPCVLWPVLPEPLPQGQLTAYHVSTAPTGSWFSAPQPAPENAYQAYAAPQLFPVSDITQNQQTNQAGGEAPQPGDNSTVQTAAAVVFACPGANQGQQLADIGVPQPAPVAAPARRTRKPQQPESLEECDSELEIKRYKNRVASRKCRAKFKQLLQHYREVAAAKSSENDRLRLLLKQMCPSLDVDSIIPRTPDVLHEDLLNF
HCV core dimer = inhibitors of HCV core protein dimerization, primary screen, biochemical, TR-FRET, high-throughput; TR-FRET GST/Flag-core106 dimerization, 1536-well; inhibition, % at 5 µM; 300,000 compounds, 0.33% hits; AID 1899, 2009;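 active means inhibition above the mean of all tested compounds plus 3 SD, set per screening campaign, cut at about 45% in these data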
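Assay system: GST-tagged and Flag-tagged HCV core protein residues 1-106 / Times: compound-protein-antibody incubation 4 h at 22.5 °C / Signal: time-resolved FRET, ex 340 nm, em 617 and 671 nm / Evaluation: % inhibition based on acceptor/donor emission ratio / Benchmarks: wells lacking GST-core106 and wells with excess unlabelled core106 / Repeats: singlicate, one well per compound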
ALR H2O2 inh = inhibitors of human ALR sulfhydryl oxidase, primary screen, biochemical, H2O2 detection, HRP-luminol luminescence, single point; FAD-linked sulfhydryl oxidase ALR (Homo sapiens), P55789; purified ALR, DTT oxidation; inhibition, % (no concentration beside the values); 290,000 compounds, 3.8% hits; AID 485317, 2010;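 active means mean replicate inhibition above about 79%, with every replicate also reaching it, limit read from the data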
Target sequence (P55789 whole entry, looked up): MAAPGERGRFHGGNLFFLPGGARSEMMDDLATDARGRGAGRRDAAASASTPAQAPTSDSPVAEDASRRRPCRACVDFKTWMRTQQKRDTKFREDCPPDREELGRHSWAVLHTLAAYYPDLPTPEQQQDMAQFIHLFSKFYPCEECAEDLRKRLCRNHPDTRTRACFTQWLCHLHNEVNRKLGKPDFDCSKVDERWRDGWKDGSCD
EBNA-1 inh = EBNA-1 DNA-binding inhibitors, primary screen, biochemical, fluorescence polarization. inhibition, % at 14.8 µM. 300,000 compounds, 0.34% hits. AID 1950, 2009; in the data active means inhibition above about 28%
HCV NS3 hel inh = inhibitors of HCV NS3 helicase, primary screen, biochemical, Cy5 molecular beacon fluorescence; Hepatitis C virus NS3 helicase; NS3 helicase DNA unwinding; inhibition, % at 10.9 µM; 290,000 compounds, 0.56% hits;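 active means inhibition above the mean of all tested compounds plus 3 SD, set per campaign, cut at about 35% in these data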
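Control set: DMSO versus 110 µM thioflavine S; Material: NS3 helicase fragment of HCV; Measured by: Cy5 fluorescence at 0 and 60 min, beacon hairpin quenching; Read-out basis: percent inhibition from t60/t0 fluorescence ratio; Times: reaction time 60 min, 25 °C; Repeats: single replicate; Compound dosing: single dose, 10.9 µM nominal final, DMSO 0.8% final.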
Each line names hits and unclear results; the compound was inactive in the other large screens. An excerpt weighted towards active compounds, which were near 5.2% of everything screened.

C[C@H]1CN(S(=O)(=O)c2c(F)cccc2F)CCN1S(=O)(=O)c1ccc2c(c1)OCCO2	none (no result: M18AAP inhibitor, ZTA counter, HCV core dimer, EBNA-1 inh, HCV NS3 hel inh)
O=C(COC(=O)C1CC2C=CC1C2)NCc1ccco1 (stereo not given)	HCV core dimer 76 (no result: ALR H2O2 inh)
O=C(CSc1nc(C(F)(F)F)cc(=O)[nH]1)Nc1cccc2ccccc12	none (no result: M18AAP inhibitor, HCV NS3 hel inh)
CCCCCCc1c(C)c2ccc(OCC(=O)N[C@@H](Cc3ccccc3)C(=O)O)cc2oc1=O	ALR H2O2 inh 97
CN(C)c1ccc(C2OC(=O)C3(CCCC3)C(=O)C2(C)C)cc1 (stereo not given)	ALR H2O2 inh 93.8
Cc1ccc(-c2nc(-c3cccnc3)sc2CC(=O)O)cc1	ALR H2O2 inh 99
CN1CCN(c2ccccc2NC(=O)c2sc3ccccc3c2Cl)CC1	none
COC(=O)c1ccc(CSc2nc3ccc(C)cc3[nH]2)o1	ALR H2O2 inh 95
Cc1cc(C)c(C(=O)CSc2nnc(C)c(=O)[nH]2)cc1C	ALR H2O2 inh 94.6
COc1cc(OC)c(NC(=O)c2ccc3c(SCC(=O)O)c4c(nc3c2)CCCC4)cc1Cl	HCV core dimer 47
CCN1CCc2nc(SCC(=O)Nc3ccc(OC)cc3)c(C#N)cc2C1	ALR H2O2 inh 99
CC/C(=N/OC(=O)c1cccc(C)c1)C(=O)c1cccs1	ALR H2O2 inh 91
NC(=S)N/N=C/c1ccc(-c2ccc([N+](=O)[O-])cc2)o1	M18AAP inhibitor 42, HCV core dimer 50, ALR H2O2 inh inconclusive
O=c1o[nH]c(-c2ccccc2)c1-c1ccccc1	ALR H2O2 inh 89 (no result: M18AAP inhibitor, HCV NS3 hel inh)
O=C(CSc1ncnc2c1nnn2Cc1ccccc1F)NCC1CCCO1 (stereo not given)	none
Cc1ccc(NC(=O)COC(=O)CN2C(=O)NC3(CCCC3)C2=O)cc1Cl	none (no result: M18AAP inhibitor, HCV core dimer, ALR H2O2 inh, EBNA-1 inh, HCV NS3 hel inh)
COc1cc(C2C(C(=O)OC(C)C)=C(C)Nc3[nH]c(=O)[nH]c(=O)c32)ccc1O (stereo not given)	ALR H2O2 inh 79
C/C(CC(=O)Nc1ccc([N+](=O)[O-])cc1)=N\NC(=O)c1ccccc1[N+](=O)[O-]	none
O=C(CC1CCCC1)N1CCCC(Nc2ccc(F)cc2)C1 (stereo not given)	ALR H2O2 inh 99
CC1CC2=C(C(=O)O1)C(C)Nc1ccccc1N2 (stereo not given)	none (no result: ALR H2O2 inh)
O=C(NC1CCCCCC1)C1CCCN1S(=O)(=O)c1cccc2cccnc12 (stereo not given)	ALR H2O2 inh 97
COc1ccc(CCOC(=O)c2ccc(NC(=O)CC#N)cc2)cc1	ALR H2O2 inh 89
CCC(CO)n1c(SCc2cc(=O)oc3cc(C)ccc23)nc2ccccc2c1=O (stereo not given)	ALR H2O2 inh 98.7
Cc1ccc(S(=O)(=O)Nc2ccc(O)c3ccccc23)c(C)c1	ALR H2O2 inh 95.0 (no result: ZTA counter, HCV core dimer, EBNA-1 inh)
O=C(Nc1cccs1)Nc1c(F)c(F)cc(F)c1F	none
COc1cccc(N2CCN(c3c4c(nc5ncnn35)CCC4)CC2)c1	ALR H2O2 inh 98
CCn1c(CCCNC(=O)c2cccs2)nc2ccccc21	ALR H2O2 inh 98
Cc1ccccc1NC(=O)Cc1nc(CCl)cs1	ALR H2O2 inh 92
Nc1nc(Cl)nc2ncn(Cc3ccccc3)c12	none (no result: ALR H2O2 inh)
COc1ccc(NC2CCCN(C(=O)CCc3ccncc3)C2)cc1OC (stereo not given)	ALR H2O2 inh 95
Cc1c(-c2ccccc2)c(=O)oc2cc(O)ccc12	none
O=C(N/N=C/c1ccc(O)cc1)c1cccc(C(F)(F)F)c1	ALR H2O2 inh 97.8
CCN1CCN(CCNC(=O)CCCn2nc(C)c3c(C)n(-c4ccc(C)cc4)nc3c2=O)CC1	none
O=C(CSc1nnc(CNC(=O)c2ccccc2)o1)NCC1CCCO1 (stereo not given)	none
Cc1ccc(O)c(C2=NCCNC(C(F)(F)F)=C2)c1	ALR H2O2 inh 91
O=C(Nc1cccs1)Nc1c(F)cc(F)cc1Br	ALR H2O2 inh 96
CCOc1cc2c(cc1OCC)CN(C(=O)c1cccc(S(=O)(=O)N3CCCC3)c1)CC2	none (no result: M18AAP inhibitor, HCV core dimer, ALR H2O2 inh, EBNA-1 inh, HCV NS3 hel inh)
Nc1cc(=O)[nH]c(SCC(=O)Nc2cccc(Cl)c2)n1	none
Cc1ccc2nc(-c3ccccn3)c(Nc3ccccc3C)n2c1	ALR H2O2 inh 98
COc1cccc(/C=C2\Oc3cc(OCC(=O)N4Cc5ccccc5C[C@H]4C(=O)O)ccc3C2=O)c1	ALR H2O2 inh 98.5
O=C(c1ccc(Cl)cc1)N1CCN(c2ncccn2)CC1	none
O=C(C[n+]1cc(-c2ccc(Cl)cc2)n2c1CCC2)Nc1nc(-c2ccccc2)cs1	ALR H2O2 inh 93.7
CC1(C)CC(=O)C2=C(C1)Nc1ccccc1NC2c1ccc(F)cc1 (stereo not given)	ALR H2O2 inh 99
O=C(O)CCCn1cc(NC(=O)c2ccc(Br)o2)cn1	none
O=C(NCCNC(=O)c1cc(Cl)ccc1Cl)c1ccccn1	none
O=C(CCC(=O)c1ccc[nH]1)c1ccc(Cl)cc1	HCV core dimer 52.6 (no result: ALR H2O2 inh)
O=C(C[n+]1cc(-c2ccc(F)cc2)n2c1CCC2)Nc1nc(-c2ccccc2)cs1	none
CCn1c(NC(=O)c2ccc(F)cc2)c2ccccc2nc1=O	none
Cc1ccc(S(=O)(=O)N2CCN=C2SCc2ccc(Cl)c(Cl)c2)cc1	none
COC(=O)c1c(NC(=O)c2ccccc2F)sc(C(=O)N2CCOCC2)c1C	none (no result: ALR H2O2 inh)
Cc1ccc(C)c(S(=O)(=O)Nc2ccc(O)c(C(=O)O)c2)c1	none
Cc1cccc(OCC(=O)Nc2ccc(NC(=O)c3ccco3)cc2)c1	none (no result: ZTA counter, HCV core dimer, ALR H2O2 inh, EBNA-1 inh)
CCOc1ccc(S(=O)(=O)NCCC(=O)NCC(c2ccc(F)cc2)N2CCOCC2)cc1 (stereo not given)	none (no result: M18AAP inhibitor, HCV NS3 hel inh)
NC(=S)Nc1ccc(Oc2ccc(NC(N)=S)cc2)cc1	ALR H2O2 inh 99
CC1=N/C(=C\c2ccc([N+](=O)[O-])cc2)C(=O)N1c1ccc(F)cc1F	none
COc1ccc(N2CCN(C(CNC(=O)c3ccco3)c3ccco3)CC2)cc1 (stereo not given)	ALR H2O2 inh 91 (no result: M18AAP inhibitor, HCV NS3 hel inh)
COc1ccc(OC)c(S(=O)(=O)N2CCN(C(=O)CCc3ccccc3)CC2)c1	none
CCc1ccc(NC(=S)NC(=O)CC(C)C)cc1	none
Cc1cc(C(=O)Nc2nc3c(C)cccc3s2)c(C)o1	ALR H2O2 inh 95
C#CCN1C(=O)S/C(=C\c2ccc(-c3ccc(C(=O)O)cc3C)o2)C1=O	ALR H2O2 inh 90.0
